This is an account of results in publication PMC4433557 (ACS chemical biology, 2015).

Where a SMILES comes first, the peptide text is derived from it. Where no end group is shown, it is not given here. [ ]: non-standard residue; d: D form. Phe(4-F) = N[C@@H](Cc1ccc(F)cc1)C(=O)O; pS = N[C@@H](COP(=O)(O)O)C(=O)O; βAla = NCCC(=O)O

One test has as its system GST-BRCA1 (BRCT)2 E1698A. Kind of test: fluorescence polarization binding to GST-BRCA1. On the set-up: species or system human. The note with it: FP; FITC-BACH1 peptide. In short, it runs like this: (§1)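 Direct fluorescence polarization of GST-BRCA1 (BRCT)2 point mutants and wild type, using either the labelled BACH1 phosphopeptide (FITC-[…]-NH2) or FAM-β-Ala-labelled test peptide as probe. KD for each mutant was determined by FP, then normalized to the wild-type GST-(BRCT)2 KD.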
For orientation: In fluorescence polarisation assays a small probe gives low polarisation when free and higher when bound to something large.

The next test relates to GST-BRCA1 (BRCT)2 N1774A. Kind of test: fluorescence polarization binding to GST-BRCA1. On the set-up: species or system human. The note with it: FP; FITC-BACH1 peptide. In a few lines:
as §1

In a further test the test system is GST-BRCA1 (BRCT)2 S1655A. Kind of test: fluorescence polarization binding to GST-BRCA1. On the set-up: species or system human. Conditions: FP; fluorescent peptides FAM-β-Ala-8.6 or FITC-BACH1 peptide. In a few lines:
as §1

Another test relates to GST-BRCA1 (BRCT)2 K1702M. Put plainly: fluorescence polarization binding to GST-BRCA1. Further details: species or system human. Conditions: FP; FITC-BACH1 peptide. In short, it runs like this: as §1
The test system of test [1] is phospho-CtIP and BRCA1 (BRCT)2. Kind of test: pull down-western of phospho-CtIP-myc from cell lysates with BRCA1. The class given is binding. The note with it: synthesized peptide, increasing concentrations.
Another test has as its target BRCA1 (BRCT)2 (Homo sapiens, UniProt P38398). Kind of test: isothermal titration calorimetry with TR-. It is filed as binding. The note with it: ITC. In general terms: ITC needs no label: the signal is the heat of the interaction.
Test [2] deals with BACH1-derived tetrapeptide (Homo sapiens) (UniProt Q9BX63). The note with it: cited from earlier work.
BACH1-derived tetrapeptide (Homo sapiens), sequence (Q9BX63 whole entry, looked up, the tested form may be a part): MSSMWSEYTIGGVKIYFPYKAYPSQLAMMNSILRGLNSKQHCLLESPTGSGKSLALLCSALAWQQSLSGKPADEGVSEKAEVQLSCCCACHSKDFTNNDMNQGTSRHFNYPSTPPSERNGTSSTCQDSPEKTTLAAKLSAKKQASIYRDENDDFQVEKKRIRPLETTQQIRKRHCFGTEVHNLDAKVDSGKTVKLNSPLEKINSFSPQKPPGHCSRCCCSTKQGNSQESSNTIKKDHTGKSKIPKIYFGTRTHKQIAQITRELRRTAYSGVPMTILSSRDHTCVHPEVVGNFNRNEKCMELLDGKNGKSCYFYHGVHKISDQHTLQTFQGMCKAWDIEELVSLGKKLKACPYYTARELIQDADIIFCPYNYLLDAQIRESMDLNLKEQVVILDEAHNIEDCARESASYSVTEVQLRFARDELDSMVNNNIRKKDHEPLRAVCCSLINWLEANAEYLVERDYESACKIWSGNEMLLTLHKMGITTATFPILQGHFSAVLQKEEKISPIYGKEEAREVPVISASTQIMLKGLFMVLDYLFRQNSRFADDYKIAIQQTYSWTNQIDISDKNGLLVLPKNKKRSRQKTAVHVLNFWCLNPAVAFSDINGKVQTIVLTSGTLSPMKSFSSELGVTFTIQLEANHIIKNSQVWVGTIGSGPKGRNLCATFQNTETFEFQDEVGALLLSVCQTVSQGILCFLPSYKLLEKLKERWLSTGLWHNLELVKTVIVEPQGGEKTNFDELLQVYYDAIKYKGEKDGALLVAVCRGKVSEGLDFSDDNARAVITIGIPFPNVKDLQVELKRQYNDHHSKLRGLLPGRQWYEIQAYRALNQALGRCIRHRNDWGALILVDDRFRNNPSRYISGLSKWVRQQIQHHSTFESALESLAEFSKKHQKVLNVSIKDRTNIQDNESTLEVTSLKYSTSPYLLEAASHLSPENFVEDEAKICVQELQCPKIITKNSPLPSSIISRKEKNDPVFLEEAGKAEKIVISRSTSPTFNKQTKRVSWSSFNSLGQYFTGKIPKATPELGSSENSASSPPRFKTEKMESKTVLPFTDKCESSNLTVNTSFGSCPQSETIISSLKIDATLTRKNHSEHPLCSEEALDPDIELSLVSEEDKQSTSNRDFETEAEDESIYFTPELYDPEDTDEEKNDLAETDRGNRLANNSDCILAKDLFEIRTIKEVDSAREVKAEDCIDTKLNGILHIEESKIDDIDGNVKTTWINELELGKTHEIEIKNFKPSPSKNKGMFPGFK
The target of test [3] is BRCA1 (BRCT)2 (thioredoxin-(BRCT)2 fusion) (Homo sapiens, UniProt P38398). Put plainly: competition fluorescence polarization assay against FAM-β-A-pSPTF-NH2. The class given is binding. In a few lines:
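Competition fluorescence polarization: 20 nM FAM-β-A-pSPTF tracer plus 2.7 μM thioredoxin-(BRCT)2 fusion, titrated with variable concentrations of test peptide. IC50 obtained by fitting a four-parameter logistic equation.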

The target of test [4] is thioredoxin-(BRCT)2 fusion (human) (UniProt P38398). Kind of test: ITC.
Test [5] has the same target. Put plainly: fluorescence polarisation.
Test [6] deals with GST-BRCA1 (BRCT)2 K1702M (human) (UniProt P38398). Kind of test: fluorescence polarisation.

In the case of FITC-SRSTpSTPFNK-NH2 [pSer peptide], in the test on GST-BRCA1 (BRCT)2 E1698A, the “change in affinity, E1698A versus wild type” value was “no significant change in affinity”. In addition, in the test on GST-BRCA1 (BRCT)2 N1774A, the “change in affinity, N1774A versus wild type” value is recorded as “no significant change in affinity”. In addition, the “binding to S1655A mutant versus wild type” value with GST-BRCA1 (BRCT)2 S1655A is “completely abolished recognition”. Further, the “binding to K1702M mutant versus wild type” value in the test with GST-BRCA1 (BRCT)2 K1702M is on record as “completely abolished recognition”.
As for “8.6 Nat: peptide 8.6 with the two 4FPhe substituted with Phe (MCTIDFDEYRFRKT)”, in test [1], the “blocking of binding of phospho-CtIP and BRCA1 in cell lysates” value was “able to block the binding”. In addition, in the test with BRCA1 (BRCT)2, the “binding after substitution of the two 4FPhe with Phe” value was “did not significantly abrogate binding”.
Take BRCA1 BRCT2 (from UniProt P38398): the Kd (as a rule, the equilibrium constant for the complex coming apart) in test [2] was 0.19 µM.
As to `CC[C@H](C)[C@H](NC(=O)[C@H](Cc1ccc(F)cc1)NC(=O)[C@H](CC(=O)O)NC(=O)[C@H](CO)NC(=O)[C@H](CS)NC(=O)[C@H](CCSC)NC(C)=O)C(=O)N[C@@H](Cc1ccc(F)cc1)C(=O)N[C@@H](CO)C(=O)N[C@@H](CCCNC(=N)N)C(=O)N[C@@H](CCCNC(=N)N)C(=O)N[C@H](C(=O)N[C@@H](Cc1ccc(O)cc1)C(=O)N[C@H](C(=O)N[C@@H](Cc1ccc(F)cc1)C(N)=O)[C@@H](C)O)[C@@H](C)O` [8.2] (Ac-MCSD[Phe(4-F)]I[Phe(4-F)]SRRTYT[Phe(4-F)]-NH2), in [3], the IC50 (as a rule, the midpoint of a concentration-inhibition curve) was 49 ± 5 µM.
Consider “8.6E8pS: mutant of peptide 8.6 containing the Glu to pSer mutation (MCTID[Phe(4-F)]D[pS]YR[Phe(4-F)]RKT)”, for which the “fold lower KD than peptide 8.6” value with BRCA1 (BRCT)2 (25 °C, pH 7.4, TR-(BRCT)2 20 uM, peptide 214 μM) was determined as 10 fold.
On to `CSCC[C@H](NC(C)=O)C(=O)N[C@@H](CS)C(=O)N[C@@H](Cc1ccc(O)cc1)C(=O)N[C@@H](CC(=O)O)C(=O)N[C@@H](Cc1ccc(F)cc1)C(=O)N[C@@H](CC(=O)O)C(=O)N[C@H](C(=O)N[C@H](C(=O)N[C@@H](CC(N)=O)C(=O)N[C@@H](CC(=O)O)C(=O)N[C@@H](Cc1c[nH]cn1)C(=O)N[C@H](C(=O)N[C@@H](Cc1ccc(F)cc1)C(N)=O)[C@@H](C)O)[C@@H](C)O)[C@@H](C)O` [8.5] (HELM PEPTIDE1{[ac].M.C.Y.D.[O=C([C@H](Cc1ccc(F)cc1)N[*:1])[*:2]].D.T.T.N.D.H.T.[O=C([C@H](Cc1ccc(F)cc1)N[*:1])[*:2]].[am]}$$$$V2.0), for which, in test [3], the IC50 is 26 ± 2 µM.
Still for that read-out and setting: next, `CC[C@H](C)[C@H](NC(=O)[C@H](Cc1ccc(F)cc1)NC(=O)[C@H](CC(=O)O)NC(=O)[C@H](CC(N)=O)NC(=O)[C@H](CS)NC(=O)[C@H](CCSC)NC(C)=O)C(=O)N[C@@H](Cc1ccc(F)cc1)C(=O)N[C@@H](CCCNC(=N)N)C(=O)N[C@@H](CCCNC(=N)N)C(=O)N[C@@H](CO)C(=O)N[C@H](C(=O)N[C@@H](Cc1ccc(F)cc1)C(=O)N[C@@H](CCCNC(=N)N)C(=O)N[C@@H](C)C(N)=O)[C@@H](C)O` [8.1] (Ac-MCND[Phe(4-F)]I[Phe(4-F)]RRST[Phe(4-F)]RA-NH2): 24 ± 2 µM.
“Y9A: Tyr to Ala mutant of peptide 8.6 (MCTID[Phe(4-F)]DEAR[Phe(4-F)]RKT)”: the “competitive binding of alanine mutant relative to wild-type 8.6” value in [3] (competition FP, TR-BRCA1 (BRCT)2 2.5 μM, FAM-β-Ala-pSPTF-NH2 20 nM) is “competed more effectively for binding than the wild-type 8.6”.

B1: peptide 8.6 (peptide)
peptide: MCTIDFDEYRFRKT
HELM: PEPTIDE1{[ac].M.C.T.I.D.[O=C([C@H](Cc1ccc(F)cc1)N[*:1])[*:2]].D.E.Y.R.[O=C([C@H](Cc1ccc(F)cc1)N[*:1])[*:2]].R.K.T.[am]}$$$$V2.0
SMILES: CC[C@H](C)[C@H](NC(=O)[C@@H](NC(=O)[C@H](CS)NC(=O)[C@H](CCSC)NC(C)=O)[C@@H](C)O)C(=O)N[C@@H](CC(=O)O)C(=O)N[C@@H](Cc1ccc(F)cc1)C(=O)N[C@@H](CC(=O)O)C(=O)N[C@@H](CCC(=O)O)C(=O)N[C@@H](Cc1ccc(O)cc1)C(=O)N[C@@H](CCCNC(=N)N)C(=O)N[C@@H](Cc1ccc(F)cc1)C(=O)N[C@@H](CCCNC(=N)N)C(=O)N[C@@H](CCCCN)C(=O)N[C@H](C(N)=O)[C@@H](C)O
In [4], B1 registered a Kd of 3.7 µM and a dH (printed as a magnitude; the paper calls it negative) of 24.6 kcal/mol. In test [5], this molecule yielded a 50% inhibitory concentration (IC50) of 10 µM.

B2: peptide 8.6E8pS (peptide)
peptide: MCTID[Phe(4-F)]D[pS]YR[Phe(4-F)]RKT
Molecule B2 returned a fold lower KD than peptide 8.6 in test [4] of 10 fold.

B3: FAM-β-Ala-…-NH2 (peptide)
peptide: {FAM-βAla}-MCTIDFDEYRFRKT-NH2
In turn, B3 came in with a fold reduction in binding against wild-type GST-BRCA1 (BRCT)2 in test [6] of 6 fold.
